ChEMBL document CHEMBL4145691, “Metalloporphyrin-Catalyzed Oxidation of Sunitinib and Pazopanib, Two Anticancer Tyrosine Kinase Inhibitors: Evidence for New Potentially Toxic Metabolites” (J Med Chem, 2018)

Experiments:
[1] = Drug level using sunitinib assessed as compound formation in presence of KHSO5 and Mn(III)TDCPP/Cl by NMR and mass spectrometry; type: physicochemical
In short: (§1)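 Biomimetic oxidation catalysed by Mn(III)-porphyrin with water-soluble oxygen donor (KHSO5 or MMPP), run in biphasic water/organic medium with a quaternary ammonium salt as phase-transfer catalyst. Products identified by NMR and mass spectrometry.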

[2] = Retention time of the compound in presence of KHSO5 and Mn(III)TDCPP/Cl by UHPLC-MS analysis; type: physicochemical
In short: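 Sunitinib oxidation mixture run by UHPLC-MS at 0.4 mL/min and 30 °C. Eluents: 5 mM ammonium formate pH 3.2, and 0.1% formic acid in acetonitrile. Gradient 5→35% B by 3.5 min, held to 5.5 min, then 95% by 6.5 min. ESI+, full scan m/z 200–500 plus MRM.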

[3] = Retention time of the compound in human liver microsomes by UHPLC-MS analysis; type: ADME, microsome
In short: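 Human liver microsomes (final 0.5 mg/mL protein) with NADPH regenerating system in 0.1 M phosphate pH 7.4, pre-incubated 5 min at 37 °C. Stopped with acetonitrile, centrifuged, filtered, supernatant analysed by UHPLC-MS (ESI+, full scan/MRM). No-NADPH negative control.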

[4] = Drug level using pazopanib assessed as compound formation in presence of MMPP and Mn(III)TDCPP/Cl by NMR and mass spectrometry; type: physicochemical; in short: as §1
[5] = Retention time of the compound in presence of MMPP and Mn(III)TDCPP/Cl by UHPLC-MS analysis; type: physicochemical
In short: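 Pazopanib oxidation mixture run by UHPLC-MS at 0.4 mL/min and 30 °C. Eluents: 5 mM ammonium formate pH 3.2, and 0.1% formic acid in acetonitrile. ESI+, full scan m/z 200–520 plus MRM.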

In the case of `CCN(CC)CCNC(=O)c1c(CO)[nH]c(/C=C2\C(=O)Nc3ccc(F)cc32)c1C`, the Product formation [1] is reported as “Active”, the Retention_time [2] is reported as 4.36 min and the Retention_time [3] is reported as 4.36 min.
With `Cc1ccc(Nc2ncc(Cl)c(N(C)c3ccc4c(C=O)n(C)nc4c3)n2)cc1S(N)(=O)=O` the Product formation [4] was “Active” and the Retention_time [5] was 3.63 min.
For `CCN(CC)CCNC(=O)c1c(/C=N/OC)[nH]c(/C=C2\C(=O)Nc3ccc(F)cc32)c1C`, the Retention_time [2] was 4.77 min and the Retention_time [3] was 4.74 min.
In the case of `CCN(CC)CCNC(=O)c1c(COC)[nH]c(/C=C2\C(=O)Nc3ccc(F)cc32)c1C`, the Product formation [1] is reported as “Active” and the Retention time [2] is reported as 4.56 min.
In the case of `CO/N=C/c1c2ccc(N(C)c3ccnc(Nc4ccc(C)c(S(N)(=O)=O)c4)n3)cc2nn1C`, the Product formation [4] is reported as “Active” and the Retention time [5] is reported as 2.96 to 3.11 min.
For `Cc1ccc(Nc2ncc(Cl)c(N(C)c3ccc4c(C)n(C)nc4c3)n2)cc1S(N)(=O)=O`, the Product formation [4] was “Active”, the Retention_time [5] was 3.55 min and the Retention_time [3] was 3.54 min.
In the case of `Cc1ccc(Nc2ncc(Cl)c(N(C)c3ccc4c(CO)n(C)nc4c3)n2)cc1S(N)(=O)=O`, the Product formation [4] is reported as “Active” and the Retention_time [5] is reported as 3.32 min.
In the case of `CCN(CC)CCNC(=O)c1c(C=O)[nH]c(/C=C2\C(=O)Nc3ccc(F)cc32)c1C`, the Product formation [1] is reported as “Active”, the Retention_time [2] is reported as 4.36 min and the Retention_time [3] is reported as 4.36 min.
In the case of `Cc1ccc(Nc2nccc(N(C)c3ccc4c(CO)n(C)nc4c3)n2)cc1S(N)(=O)=O`, the Product formation [4] is reported as “Active” and the Retention_time [5] is reported as 2.56 min.
For `CC[N+]([O-])(CC)CCNC(=O)c1c(C)[nH]c(/C=C2\C(=O)Nc3ccc(F)cc32)c1C`, the Product formation [1] was “Active”.
With `CC(=O)OCc1c2ccc(N(C)c3ccnc(Nc4ccc(C)c(S(N)(=O)=O)c4)n3)cc2nn1C` the Product formation [4] was “Active”.
For `Cc1ccc(Nc2nccc(N(C)c3ccc4c(C=O)n(C)nc4c3)n2)cc1S(N)(=O)=O`, the Product formation [4] was “Active”, the Retention_time [5] was 2.82 min and the Retention_time [3] was 2.84 min.
